The source of these data is ChEMBL document CHEMBL1158857, “New steroidal alkaloids from Buxus longifolia” (1997).

Experiment [1] concerns Salmonella typhi. The experiment is described as follows: Antibacterial activity against Salmonella typhi at 100 ug/100 uL after 24 hrs by tube broth dilution method. Further details: unit not given here. The experiment is classed as functional, Salmonella enterica subsp. enterica serovar Typhi. In general terms: Dilution methods test growth across graded concentrations, often in twofold steps.

Experiment [2] concerns Salmonella typhi. The experiment is described as follows: Antibacterial activity against Salmonella typhi at 200 ug/100 uL after 24 hrs by tube broth dilution method. Further details: unit not given here. Format: functional, Salmonella enterica subsp. enterica serovar Typhi.
For experiment [3], the system named is Salmonella typhi. The experiment is described as follows: (§1) Antibacterial activity against Salmonella typhi assessed per 100 uL of nutrient broth after 24 hrs by tube broth dilution method. Format: functional, Salmonella enterica subsp. enterica serovar Typhi. In a few lines:
(§2)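 Tube broth dilution in nutrient broth against sensitive Salmonella typhi: 0.1 mL culture (10^4-10^6 cells/mL) was added to tubes holding 1 mL of test sample at different concentrations plus 1 mL nutrient broth. Tubes were incubated 24 h at 37 °C, growth inhibition was observed, and MIC was recorded. Ampicillin was run the same way as the standard.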

Experiment [4] has as its system Shigella flexneri. The experiment is described as follows: Antibacterial activity against Shigella flexneri at 100 ug/100 uL after 24 hrs by tube broth dilution method. The experiment is classed as functional.
Experiment [5] has as its system Shigella flexneri. The experiment is described as follows: Antibacterial activity against Shigella flexneri at 200 ug/100 uL after 24 hrs by tube broth dilution method. Format: functional.
Experiment [6] has as its system Salmonella typhi. The experiment is described as §1. Format: functional, Salmonella enterica subsp. enterica serovar Typhi. Summed up:
as §2
The source holds these as a separate data set.

The subject of experiment [7] is Pseudomonas aeruginosa. The experiment in a line: Antibacterial activity against Pseudomonas aeruginosa at 100 ug/100 uL after 24 hrs by tube broth dilution method. Format: functional.
Experiment [8] relates to Pseudomonas aeruginosa. The experiment in a line: Antibacterial activity against Pseudomonas aeruginosa at 200 ug/100 uL after 24 hrs by tube broth dilution method. Format: functional.
For experiment [9], the system named is Pseudomonas aeruginosa. The experiment in a line: Antibacterial activity against Pseudomonas aeruginosa assessed per 100 uL of nutrient broth after 24 hrs by tube broth dilution method. The experiment is classed as functional. Summed up:
(§3)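 Tube broth dilution in nutrient broth. Sensitive bacterial culture (0.1 mL of 10^4-10^6 cells/mL) added to tubes holding 1 mL test sample at different concentrations plus 1 mL nutrient broth. Incubated 24 h at 37 °C, then growth inhibition scored visually. Ampicillin run the same way as reference. Minimum inhibitory concentration taken from the dilution series.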

Experiment [10] deals with Escherichia coli. The experiment in a line: Antibacterial activity against Escherichia coli at 100 ug/100 uL after 24 hrs by tube broth dilution method. The experiment is classed as functional.
The test system of experiment [11] is Escherichia coli. The experiment in a line: Antibacterial activity against Escherichia coli at 200 ug/100 uL after 24 hrs by tube broth dilution method. The experiment is classed as functional.
Experiment [12] relates to Escherichia coli. The experiment in a line: Antibacterial activity against Escherichia coli assessed per 100 uL of nutrient broth after 24 hrs by tube broth dilution method. Format: functional. Summed up: as §3

Turning to `CC(=O)O[C@@H]1C[C@@]2(C)[C@@H]3C[C@@H]4OC[C@]5(C)[C@@H](NC(=O)c6ccccc6)CCC(=CC3=CC[C@]2(C)[C@H]1[C@H](C)N(C)C)[C@@H]45` [CYCLOBUXEINE F], the “inhibition zone (IZ)” value in the experiment with Salmonella typhi [1] came out at 7; in the experiment on Salmonella typhi [2] it was 8; in the experiment on Shigella flexneri [4], 7 mm; with Shigella flexneri [5], 7 mm; with Pseudomonas aeruginosa [7], 6 mm; in the experiment on Pseudomonas aeruginosa [8], 8 mm. Besides, the figures for the MIC in the experiment on Salmonella typhi [3], in the experiment on Salmonella typhi [6] and in the experiment with Pseudomonas aeruginosa [9] were 100 µg, 100 µg and 10 µg, respectively.
Consider `CC1(C)S[C@@H]2[C@H](NC(=O)[C@H](N)c3ccccc3)C(=O)N2[C@H]1C(=O)O` [AMPICILLIN], for which the MIC in the experiment with Salmonella typhi [3] turned out to be 30 µg; against Salmonella typhi [6], 30 µg; in the experiment with Pseudomonas aeruginosa [9], 40 µg. In addition, the inhibition zone (IZ) came out at 11 mm in the experiment on Shigella flexneri [4]; 11 mm in the experiment with Shigella flexneri [5]; 11 mm in the experiment on Pseudomonas aeruginosa [7]; 11 mm with Pseudomonas aeruginosa [8]; 11 mm in the experiment on Escherichia coli [10]; 12 mm in the experiment on Escherichia coli [11].
For the compound `CN[C@@H](C)[C@H]1[C@H](O)C[C@@]2(C)[C@@H]3CC[C@H]4C(C)(C)[C@@H](N(C)C)C=C[C@@]45C[C@@]35CC[C@]12C` [BUXASAMARINE], the “inhibition zone (IZ)” value was 6 in the experiment with Salmonella typhi [1]; 8 with Salmonella typhi [2]; 7 mm with Shigella flexneri [5]; 7 mm in the experiment on Pseudomonas aeruginosa [7]; 9 mm in the experiment on Pseudomonas aeruginosa [8]. The MIC against Salmonella typhi [3] worked out at 100 µg; against Salmonella typhi [6], 150 µg; against Pseudomonas aeruginosa [9], 50 µg.
With `C=C1[C@@H](N(C)C(C)=O)CC[C@]23C[C@]24CC[C@]2(C)[C@@H]([C@H](C)NC)CC[C@@]2(C)[C@@H]4CC[C@@H]13` [CYCLOBUXAMIDINE], the “inhibition zone (IZ)” value with Salmonella typhi [1] was 6; in the experiment with Salmonella typhi [2] it was 6; with Escherichia coli [11] it was 6 mm. Further, the MIC is 150 µg against Salmonella typhi [3] and 200 µg against Escherichia coli [12].
